# Measurements as given in ChEMBL document CHEMBL1129630, “Synthesis and structure-activity relationships of retinoid X receptor selective diaryl sulfide analogs of retinoic acid” (J Med Chem, 1996).
# Key:
# [1] = target: T1, Retinoic acid receptor alpha (Homo sapiens, UniProt P10276); test: Transcriptional activation of Retinoic acid receptor RAR alpha;NA=not active; design: species or system Cercopithecidae
# T1 sequence (P10276 whole entry): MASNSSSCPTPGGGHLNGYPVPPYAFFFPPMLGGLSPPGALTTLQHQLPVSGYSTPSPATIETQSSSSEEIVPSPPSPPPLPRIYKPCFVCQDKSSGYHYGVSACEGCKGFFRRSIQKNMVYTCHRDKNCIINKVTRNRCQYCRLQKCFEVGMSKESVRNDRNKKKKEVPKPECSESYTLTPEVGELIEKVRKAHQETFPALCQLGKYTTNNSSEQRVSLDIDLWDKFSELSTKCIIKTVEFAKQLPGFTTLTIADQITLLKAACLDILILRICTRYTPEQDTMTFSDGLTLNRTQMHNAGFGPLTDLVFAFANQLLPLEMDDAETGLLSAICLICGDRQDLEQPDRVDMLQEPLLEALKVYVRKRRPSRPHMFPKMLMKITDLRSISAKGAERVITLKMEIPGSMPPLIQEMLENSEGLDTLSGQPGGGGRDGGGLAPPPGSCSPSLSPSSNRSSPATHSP
# Outline: (§1)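 CV-1 cells transiently cotransfected with the receptor construct and a reporter gene, with induced transcription measured. Activity is normalized to all-trans RA. EC50 is the concentration giving 50% of maximal observed response, from a single experiment in triplicate.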
# [2] = target: T2, Retinoic acid receptor RXR-gamma (Homo sapiens, UniProt P48443); test: Transcriptional activation of Retinoid X receptor RXR gamma; design: species or system Cercopithecidae
# T2 sequence (P48443 whole entry): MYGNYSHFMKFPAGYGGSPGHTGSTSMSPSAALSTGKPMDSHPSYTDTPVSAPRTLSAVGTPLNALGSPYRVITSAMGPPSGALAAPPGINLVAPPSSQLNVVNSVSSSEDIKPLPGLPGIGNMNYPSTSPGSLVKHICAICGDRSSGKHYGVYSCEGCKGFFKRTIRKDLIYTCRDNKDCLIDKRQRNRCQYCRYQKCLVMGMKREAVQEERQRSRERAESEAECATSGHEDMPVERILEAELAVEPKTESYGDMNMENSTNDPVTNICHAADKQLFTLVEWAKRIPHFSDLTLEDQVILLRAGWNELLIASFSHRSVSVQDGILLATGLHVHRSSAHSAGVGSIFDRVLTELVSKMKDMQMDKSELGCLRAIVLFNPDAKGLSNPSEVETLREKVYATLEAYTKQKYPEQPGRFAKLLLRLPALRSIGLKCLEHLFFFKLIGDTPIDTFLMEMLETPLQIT
# Outline: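 CV-1 cells transiently cotransfected with the receptor construct and a reporter gene, with induced transcription measured. Activity is normalized to all-trans RA.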
# [3] = target: T3, Retinoic acid receptor RXR-alpha (Mus musculus, UniProt P28700); test: Dissociation constant for binding to Retinoid X receptor alpha
# T3 sequence (P28700 whole entry): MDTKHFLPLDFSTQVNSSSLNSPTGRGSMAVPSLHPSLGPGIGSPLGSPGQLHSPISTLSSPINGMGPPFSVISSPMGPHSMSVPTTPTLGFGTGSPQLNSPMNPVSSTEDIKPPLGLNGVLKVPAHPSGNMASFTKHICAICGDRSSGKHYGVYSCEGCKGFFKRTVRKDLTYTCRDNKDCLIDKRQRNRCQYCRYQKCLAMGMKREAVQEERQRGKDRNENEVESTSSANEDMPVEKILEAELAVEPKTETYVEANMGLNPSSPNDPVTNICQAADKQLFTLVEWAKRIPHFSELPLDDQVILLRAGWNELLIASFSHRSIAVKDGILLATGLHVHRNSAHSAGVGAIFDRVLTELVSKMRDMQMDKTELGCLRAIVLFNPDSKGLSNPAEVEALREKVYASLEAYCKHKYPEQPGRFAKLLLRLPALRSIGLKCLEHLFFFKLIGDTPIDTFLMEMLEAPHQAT
# [4] = target: T4, Retinoic acid receptor RXR-beta (Mus musculus, UniProt P28704); test: Dissociation constant for binding to Retinoid X receptor beta
# T4 sequence (P28704 whole entry): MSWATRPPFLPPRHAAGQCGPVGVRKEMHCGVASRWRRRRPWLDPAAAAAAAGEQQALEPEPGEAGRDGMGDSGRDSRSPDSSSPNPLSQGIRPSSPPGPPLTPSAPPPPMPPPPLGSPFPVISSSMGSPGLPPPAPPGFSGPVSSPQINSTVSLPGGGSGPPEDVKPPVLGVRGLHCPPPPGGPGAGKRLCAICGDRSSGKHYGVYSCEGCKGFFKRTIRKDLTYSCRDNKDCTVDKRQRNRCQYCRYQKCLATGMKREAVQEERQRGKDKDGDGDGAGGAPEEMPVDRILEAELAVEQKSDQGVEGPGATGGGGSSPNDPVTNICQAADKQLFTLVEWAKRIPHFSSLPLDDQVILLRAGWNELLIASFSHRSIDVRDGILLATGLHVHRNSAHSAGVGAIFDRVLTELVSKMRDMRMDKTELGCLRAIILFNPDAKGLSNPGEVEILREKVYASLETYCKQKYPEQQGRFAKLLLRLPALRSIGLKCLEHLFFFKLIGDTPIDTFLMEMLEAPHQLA
# Outline: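 Competitive binding assay measuring displacement at the RXRβ receptor subtype.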
# [5] = target: T5, Retinoic acid receptor gamma (Homo sapiens, UniProt P13631); test: Transcriptional activation of Retinoic acid receptor RAR gamma;NA=not active; design: species or system Cercopithecidae; outline: as §1
# T5 sequence (P13631 whole entry): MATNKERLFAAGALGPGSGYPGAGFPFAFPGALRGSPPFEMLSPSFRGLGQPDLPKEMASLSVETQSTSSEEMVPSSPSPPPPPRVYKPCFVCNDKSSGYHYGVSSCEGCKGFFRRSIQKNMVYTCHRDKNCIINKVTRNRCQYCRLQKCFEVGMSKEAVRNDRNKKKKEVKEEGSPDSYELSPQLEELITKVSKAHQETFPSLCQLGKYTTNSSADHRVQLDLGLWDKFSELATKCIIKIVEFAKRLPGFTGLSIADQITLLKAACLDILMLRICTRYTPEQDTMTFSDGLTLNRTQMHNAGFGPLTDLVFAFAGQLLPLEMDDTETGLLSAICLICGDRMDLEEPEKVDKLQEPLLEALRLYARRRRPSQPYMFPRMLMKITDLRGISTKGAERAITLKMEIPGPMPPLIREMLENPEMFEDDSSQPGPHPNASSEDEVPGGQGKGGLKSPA
EC50 [1],EC50 [2] [nM],Kd [3] [nM],Kd [4] [nM],EC50 [5],SMILES
Not Active,280,296,,,Cc1cc2c(cc1Sc1ccc(C(=O)O)cc1)C(C)(C)CCC2(C)C
Not Active,,3870,3090,,CC1(C)CCC(C)(C)c2cc(Sc3ccc(C(=O)O)cc3)ccc21
Not Active,1600,> 10000,> 10000,Not Active,Cc1cc2c(cc1[S+]([O-])c1ccc(C(=O)O)cc1)C(C)(C)CCC2(C)C (centres undefined)
Not Active,42,32,87,Not Active,Cc1cc2c(cc1Sc1ccc(C(=O)O)cn1)C(C)(C)CCC2(C)C
Not Active,1900,1000,1000,Not Active,Cc1cc2c(cc1Sc1ncc(C(=O)O)s1)C(C)(C)CCC2(C)C
Not Active,,2520,,Not Active,Cc1cc2c(cc1S(=O)(=O)c1ccc(C(=O)O)cc1)C(C)(C)CCC2(C)C
